Bioassay records from PubChem.
hIAP act: increases human intestinal alkaline phosphatase activity; P09923; purified human IAP, CDP-Star luminescence, 30 min; active compounds read high; 1 = vehicle-only enzyme, 0 = enzyme-free background; activation factor at 10 µM; 0.16% of 330,000 active;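 active = activation factor of the enzyme at least 2-fold when tested at 20 µM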
Target sequence (P09923 whole entry, looked up): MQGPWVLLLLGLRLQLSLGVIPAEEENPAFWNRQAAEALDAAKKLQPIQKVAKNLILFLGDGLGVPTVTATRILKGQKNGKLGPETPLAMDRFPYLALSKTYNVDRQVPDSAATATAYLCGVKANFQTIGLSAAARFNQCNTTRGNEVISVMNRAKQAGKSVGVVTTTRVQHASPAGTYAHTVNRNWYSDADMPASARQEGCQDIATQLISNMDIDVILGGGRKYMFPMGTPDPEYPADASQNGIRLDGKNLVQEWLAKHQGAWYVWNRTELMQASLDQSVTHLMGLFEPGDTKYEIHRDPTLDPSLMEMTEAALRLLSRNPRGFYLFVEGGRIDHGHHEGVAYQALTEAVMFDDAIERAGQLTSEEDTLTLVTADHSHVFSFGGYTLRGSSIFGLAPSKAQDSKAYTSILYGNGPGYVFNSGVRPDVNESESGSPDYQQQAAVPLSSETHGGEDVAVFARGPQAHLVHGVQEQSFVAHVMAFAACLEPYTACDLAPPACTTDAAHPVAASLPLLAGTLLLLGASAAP
bIAP act: increases bovine intestinal alkaline phosphatase activity | 0.17% of 200,000 active | purified bovine IAP, CDP-star luminescence, 30 min; active compounds read high; fold of DMSO-control signal, blank-subtracted | activation factor at 20 µM;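 active = activation factor of 2 or more at 20 µM, a signal rise over negative controls twice the positive control's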
bIAP inhibitor: intestinal alkaline phosphatase (bovine) inhibition; inhibition, % at 20 µM; 190,000 tested, under 10 active; purified bovine IAP, CDP-star luminescence, 30 min;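 active = over 50% inhibition of intestinal alkaline phosphatase at 20 µM in the single-dose screen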
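test system = bovine IAP enzyme | medium = DEA buffer 100 mM, pH 9.8, with MgCl2 1.0 mM, ZnCl2 0.02 mM | detection = luminescence | dosing = single compound dose of 20 µM, 2% DMSO final | incubation = 30 min reaction at room temperature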
hIAP inh: human IAP inhibition | inhibition, % at 10 µM | 0.12% of 330,000 active | P09923 | purified IAP, CDP-Star luminescence, 30 min;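 active = inhibition reaching a set limit with compound at 10 µM in the primary screen, cut at about 35% in these data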;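 also: plate controls were DMSO wells with enzyme for no effect and no-enzyme buffer wells for full effect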
mIAP block: mouse IAP inhibition; purified mouse IAP, CDP-Star luminescence, 30 min; inhibition, % at 10 µM; 0.2% of 330,000 active; AID 2806;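 active = inhibition of at least 40% at 10 µM in the primary screen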;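 also: plate controls were DMSO with enzyme for no effect and no enzyme wells for full effect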
mIAP act: increases mouse intestinal alkaline phosphatase activity; 0.24% of 330,000 active; muIAP, CDP-Star luminescence, 30 min; active compounds read high; 1 = vehicle-only enzyme signal, 0 = enzyme-free wells; activation factor at 10 µM; AID 2805;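 active = activation factor of at least 2 at 20 µM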
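Assay system: mouse IAP enzyme; reagent: chemiluminescent substrate CDP-Star; dosing: test compounds delivered from DMSO solution; schedule: 30 min at room temperature; measured by: luminescence from enzymatic CDP-Star hydrolysis; controls: DMSO-only wells and no-enzyme negative control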
mIAP inh conf: mouse IAP inhibition confirmation. AID 434971. 4.7% of 11,000 active. shares compounds with mIAP block. purified mouse IAP, CDP-Star luminescence, 30 min. inhibition, % at 10 µM;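 active = inhibition of at least 40% at 10 µM in either of the two replicates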;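 also: plate controls were DMSO wells with enzyme for no effect and buffer wells lacking enzyme for full effect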
* marks the source's active call; other numbers are inactive results; i = inactive; . = no result shown. This is a sample that favours compounds with a hit; in the whole collection about 0.77% have one here.

SMILES | hIAP act | bIAP act | bIAP inhibitor | hIAP inh | mIAP block | mIAP act | mIAP inh conf
O=c1c(O)c(-c2ccc(O)c(O)c2)oc2cc(O)cc(O)c12 | 1.1 | . | . | -9 | 83* | 0.17 | 91*
O=C(NC1CCN(C(=O)Nc2cccc(Cl)c2)CC1)c1ccccc1 | 0.96 | . | . | 4 | -1 | 1 | .
COc1cccc(NC(=S)NC2CC3CCCC(C2)N3C2CCCC2)c1 (centres undefined) | 1.2 | 1.2 | -22 | -24 | -30 | 1.3 | .
CCC1(c2ccc(F)cc2)NC(=O)N(CC(=O)N2CCN(C(=O)c3ccco3)CC2)C1=O (centres undefined) | 1.2 | . | . | -24 | -14 | 1.1 | .
COc1ccc(CN2CCN(C3CCC3)CC2CCO)c(F)c1 (centres undefined) | 1.2 | . | . | -24 | -1 | 1 | .
CC(NC(=S)Nc1ccc(S(=O)(=O)N2CCOCC2)cc1)C1CC2CCC1C2 (centres undefined) | 1.5 | 1.1 | -10 | -45 | -302 | 4* | -145
Cc1ccc(C2CC(=O)N3CN(c4ccc(Br)cc4)CSC3=C2C#N)o1 (centres undefined) | 1.5 | 0.7 | 27 | -47 | 61* | 0.39 | 63*
COc1cc(NC(=O)NCC2CCN(Cc3ccccc3F)CC2)cc(OC)c1 | 1.3 | . | . | -32 | -208 | 3.1* | -167
O=C(NCCCCc1ccccc1)C1CC(c2ccccc2C(F)(F)F)=NO1 (centres undefined) | 0.95 | . | . | 5 | -6 | 1.1 | .
C=CCOc1ccc(C(=O)Nc2ccccc2C(=O)NCc2cccnc2)cc1 | 0.97 | . | . | 3 | 0 | 1 | .
C#CCOCCOCCOCCNc1nc(N2CCN(C(=O)CCCCCCCCCCNC(=O)[C@@H](CCSC)n3cc(CCO)nn3)CC2)nc(N2CCN(C(=O)CCCCCCCCCCNC(=O)[C@H]([C@@H](C)CC)n3cc(CCCCCN)nn3)CC2)n1 | 0.97 | . | . | 3 | -250 | 3.5* | i
COc1ccccc1N(CC(=O)Nc1ccc(Br)cc1F)S(=O)(=O)c1cccs1 | 0.99 | . | . | 0 | 6 | 0.94 | .
CS(=O)(=O)c1ccc(C(=O)Nc2nc(-c3ccco3)c(-c3ccco3)s2)cc1 | 0.96 | . | . | 4 | 60* | 0.4 | 70*
O=C(Nc1ccc(Cl)c(Cl)c1)Nc1ccc(Br)cc1F | 0.95 | 1.1 | -10 | 5 | -253 | 3.5* | -124
CC(C)Cc1ccc(C(=O)Nc2ccc(Cc3ccncc3)cc2)o1 | 0.93 | . | . | 7 | -5 | 1 | .
O=C(Nc1ccccc1Br)C1CCN(S(=O)(=O)c2cccs2)CC1 | 0.99 | . | . | 0 | -6 | 1.1 | .
CC(C)(C)N(NC(=O)Nc1ccc(Cl)c(Cl)c1)C(=O)c1ccccc1 | 1.8 | 1 | -2 | -83 | i | 6.8* | -295
Cc1ccccc1C(=O)Nc1cc(NC(=O)c2ccccc2C)cc(C(=O)O)c1 | 0.98 | . | . | 2 | 0 | 1 | .
COc1ccc(C(=O)OCC(=O)NC2CCCCCC2)cc1OC | 1.3 | . | . | -27 | 58* | 0.42 | 71*
Cc1ccc(C(C)NC(=S)NCc2ccc(F)cc2)cc1C (centres undefined) | 0.9 | . | . | 10 | -94 | 1.9 | .
Nc1ccncc1N | 1.2 | . | . | -21 | 72* | 0.28 | 75*
Cc1cc(C)cc(NC2=NC3(CCCCC3)N=C(N)N2)c1 | 0.99 | 3.7* | -269 | 1 | -199 | 3* | -222
